From PubChem
The list is not random: actives were taken first. Their share in the collection is about 1.8%.
M4 antag – antagonists of human muscarinic M4 receptor (CHRM4). P08173. CHO-hM4 cells, ACh EC80, Fluo-8 calcium fluorescence. inhibition, % at 3 µM. 0.73% of 360,000 active;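 active = inhibition above its plate's cutoff, the mean inhibition of sample wells plus 3 SD, cut at about 27% in these data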;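 also: 0% = acetylcholine EC80 with DMSO and 100% = DMSO without agonist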
M5 PAM – CHRM5 positive allosteric modulation; P08912; CHO-K1 hM5, Fluo-8 calcium, ACh EC20 PAM; 0% = ACh EC20, 100% = ACh EC100; 0.3% of 360,000 active; activation, % at 3 µM;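 active = activation above the run cutoff, the mean activation of all test compounds plus 3 SD, cut at about 18% in these data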
Target sequence (P08912 whole entry, looked up): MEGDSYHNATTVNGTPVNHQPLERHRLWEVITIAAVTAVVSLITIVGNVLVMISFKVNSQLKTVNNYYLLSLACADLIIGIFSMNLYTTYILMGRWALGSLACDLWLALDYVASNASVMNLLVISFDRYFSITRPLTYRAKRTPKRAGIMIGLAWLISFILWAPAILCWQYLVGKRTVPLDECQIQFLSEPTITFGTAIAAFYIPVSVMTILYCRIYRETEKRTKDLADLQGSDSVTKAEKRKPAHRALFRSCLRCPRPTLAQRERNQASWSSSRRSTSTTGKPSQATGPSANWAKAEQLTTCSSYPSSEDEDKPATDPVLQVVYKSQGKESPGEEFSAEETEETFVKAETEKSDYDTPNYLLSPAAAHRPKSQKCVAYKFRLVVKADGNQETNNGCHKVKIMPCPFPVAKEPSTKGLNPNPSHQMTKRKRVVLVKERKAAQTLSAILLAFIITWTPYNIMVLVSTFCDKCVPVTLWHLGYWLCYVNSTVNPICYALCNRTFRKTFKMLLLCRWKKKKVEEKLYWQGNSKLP
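Probe or stimulus: acetylcholine, EC20 level; Assay system: human M5 receptor in CHO-K1 cells; Schedule: compound preincubation 140 s before EC20 acetylcholine addition; Technique: intracellular calcium via Fluo-8 fluorescence; Dosing: single-point, 3 µM nominal; Read-out basis: percent activation from peak-over-basal fluorescence ratio, scaled EC20-to-EC100 acetylcholine; Repeats: one well per compound, no replicates.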
CHRM4 PAM – potentiates acetylcholine response at human M4 receptor. 0.4% of 360,000 active. activation, % at 3 µM. CHO-K1 hM4/Gqi5, Fluo-8 calcium fluorescence, ACh EC20; 0% = ACh EC20, 100% = maximal ACh;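 active = activation above its plate's cutoff, the mean activation of sample wells plus 3 SD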
CHRM5 agonist – CHRM5 agonism in calcium assay; P08912; 0.19% of 360,000 active; CHO-K1 hM5 cells, Fluo-8 calcium fluorescence; 0% DMSO wells, 100% maximal acetylcholine response; AID 624037; activation, % at 3 µM;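 active = activation above the run's mean over test compounds plus 3 SD, cut at about 23% in these data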;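 also: signal is peak over basal fluorescence ratio across the kinetic read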
M5 antag – blocks acetylcholine activation of human M5 receptor; CHO-hM5 cells, Fluo-8 calcium fluorescence, ACh EC80; inhibition, % at 3 µM; P08912; 0.59% of 360,000 active;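 active = inhibition above a per-plate cutoff, the mean of that plate's test compounds plus 3 SD, cut at about 27% in these data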;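 also: 0% = acetylcholine EC80 with DMSO and 100% = DMSO without agonist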
CHRM4 agonist – agonists of human muscarinic M4 receptor (CHRM4); P08173; CHO-K1 hM4/Gqi5, Fluo-8 calcium fluorescence; vehicle 0%, full acetylcholine response 100%; activation, % at 3 µM; 0.14% of 360,000 active; AID 624127;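 active = activation above the run mean over all test wells plus 3 SD, cut at about 32% in these data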;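 also: peak over basal fluorescence ratio per well then scaled between controls; 0% = DMSO wells and 100% = acetylcholine at EC100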
Active calls of the source: *.

SMILES | M4 antag | M5 PAM | CHRM4 PAM | CHRM5 agonist | M5 antag | CHRM4 agonist
O=C(NNC(=O)c1cc(-c2cccnc2)nc2ccccc12)Nc1ccc(Cl)cc1 | 30* | -34 | -25 | 6 | 38* | 22
CCc1ccccc1NC(=O)c1ccc(OCc2c(C)noc2C)cc1 | 2 | -3 | 2 | -3 | 12 | 2
O=C1c2ccccc2C(Nc2ccc(Cl)cn2)N1c1ccccn1 (stereo not given) | -13 | -1 | 18* | -2 | 4 | 0
O=C(Oc1cccc(C(=S)N2CCOCC2)c1)c1ccc([N+](=O)[O-])cc1 | -4 | -2 | 1 | 0 | 13 | 3
O=C1/C(=C\c2ccc(O)c(O)c2)SC(=S)N1Cc1ccccc1 | 23 | -9 | -10 | 15 | 22 | 20
COc1ccc(C)c2sc(N(CCCN(C)C)C(=O)c3ccc4c(c3)OCCO4)nc12 | 54* | -26 | 67* | -8 | 8 | 27
Cc1ccc(/C(O)=C2\C(=O)C(=O)N(CCN(C)C)C2c2ccccc2F)cc1 (stereo not given) | 7 | -2 | 3 | -2 | 7 | 1
CC(=O)Nc1ccc(NC(=O)c2c(C)nn(-c3ccccc3)c2Cl)cc1C | -9 | -7 | 4 | 1 | 10 | 3
C[C@H](CO)N1C[C@H](C)[C@@H](CN(C)S(=O)(=O)c2cccs2)Oc2ccc(NC(=O)Nc3ccc4c(c3)OCO4)cc2C1=O | 10 | -4 | -1 | -2 | 14 | 1
CC1(OC(=O)C2CCCC2)C(=O)C=C2C=C(c3ccsc3)N(C3CCCC3)C=C2C1=O (stereo not given) | -7 | -8 | 6 | 39* | 1 | 1
Cc1cc(C)n(-c2nnc(C)n2/N=C/c2cc(Br)ccc2OCc2ccccc2)n1 | 26* | -6 | -11 | -8 | 4 | 1
CC(C)(O)C#Cc1ccc(CN2CCN(C3CCCCC3)C(CCO)C2)cc1 (stereo not given) | 16 | -2 | -10 | -8 | 2 | 1
O=C(CCCN1C(=O)c2ccccc2C1=O)Nc1ccc(S(=O)(=O)N2CCCCC2)cc1 | -20 | 3 | 5 | 2 | -7 | 13
Nc1nc(O)c(Sc2ccccc2[N+](=O)[O-])c(=O)[nH]1 | -10 | 0 | 10 | -2 | 6 | 1
CN(C)c1ccc(/C=C2\SC(=S)N(Nc3ncc(C(F)(F)F)cc3Cl)C2=O)cc1 | 35* | -6 | -20 | 12 | 31* | 20
CN(CC(=O)Nc1cccc(F)c1)C(=O)C1(c2ccccc2)CC1 | -18 | 9 | 16 | -1 | 8 | 3
CCCCNc1ccc2c3c(cccc13)C(=O)N(CCCC)C2=O | 81* | -21 | -39 | 591* | 97* | 267*
OCC1(CCOc2ccccc2)CCN(CC2=Cc3cc(Cl)ccc3OC2)CC1 | 25 | -25 | -19 | -9 | 23 | 5
CSc1ncccc1C(=O)Nc1cccc(S(=O)(=O)N2CCCCCC2)c1 | 11 | -12 | 0 | -4 | 6 | 4
FC(F)(F)c1cc(CCN2CCNC[C@@H]2CC2CCCCC2)cc(C(F)(F)F)c1 | 29* | -39 | -8 | -11 | 26 | 0
O=C(c1cc2sccc2n1Cc1ccccc1)N1CCN(c2nc3ccccc3s2)CC1 | 27* | -10 | -10 | -1 | 15 | 4
CCCC(=O)c1c(NC(C)C)cc(C)oc1=O | 4 | -3 | 39* | 7 | -3 | -1
Nc1c(C(=O)CSc2nccn2-c2ccc(Cl)cc2)c(=O)[nH]c(=O)n1C1CC1 | -8 | 18* | 7 | -1 | -2 | 0
Cc1nc(N)sc1C(=O)N/N=C/c1cccnc1 | 4 | 19* | 2 | 3 | -8 | 0
CCc1ccc(-c2cc(C)no2)cc1S(=O)(=O)NCCCN1CCN(c2ccccc2)CC1 | 31* | -15 | -13 | 1 | 29* | 25
SMILES | M4 antag | M5 PAM | CHRM4 PAM | CHRM5 agonist | M5 antag | CHRM4 agonist
COc1ccccc1N1C(=O)C2C3C=CC(CC3)C2C1=O (stereo not given) | -13 | -2 | -1 | -4 | 5 | 0
COc1ccc(-c2csc(NC(=O)Cc3ccccc3F)n2)cc1OC | 45* | -14 | -21 | -2 | 26 | 8
CCN(CC)CCN(C(=O)CCS(=O)(=O)c1ccccc1)c1nc2cc3c(cc2s1)OCO3 | 2 | 0 | -4 | -6 | -6 | 1
COCCNC(=O)c1cccc(OC2CCN(Cc3ccc(C(C)C)cc3)CC2)c1 | 20 | -33 | -17 | -20 | 12 | 3
CCOC(=O)N1CCN(C(=O)CCNS(=O)(=O)c2ccc(C)c(C)c2)CC1 | -27 | -3 | 4 | -4 | 4 | 1
CCN(CC)CCNC(=O)c1ccc(NC(=O)c2c(C)nn(-c3ccc(F)cc3)c2Cl)cc1 | 41* | -16 | -21 | -5 | 49* | 7
Cc1cc(/C=C(\C#N)C(N)=O)c(C)n1-c1ccc(N2CCOCC2)c([N+](=O)[O-])c1 | 7 | -6 | -1 | 29* | 10 | 23
O=C(NCc1ccccc1)c1ccc(CS(=O)(=O)c2ccccc2)o1 | -13 | 22* | 14 | -1 | -12 | 3
O=C(CSc1nc(N2CCOCC2)nc(N2CCOCC2)n1)Nc1ccc([N+](=O)[O-])cc1 | -12 | 22* | 4 | 2 | -23 | 1
COC(=O)CCCC1=CC2=CC(=O)C(C)(OC(=O)c3cccs3)C(=O)C2=CN1Cc1ccccc1 (stereo not given) | 4 | -3 | 10 | -3 | 9 | 1
COC(=O)c1cc2c(ccn2-c2ccc(F)cc2)n1Cc1cccc(OC)c1 | 0 | 3 | 2 | -1 | -3 | 1
CN(C)CCC(=O)N1c2ccccc2Sc2ccc(Cl)cc21 | 96* | -20 | -24 | -10 | 100* | 0
COc1ccc(S(=O)(=O)N2CCCCC2)cc1NC(=O)C1CC(=O)N(Cc2ccccc2)C1 (stereo not given) | -4 | 3 | 5 | 0 | -3 | 1
Cc1ccc(-c2nc3sc4c(c3c(=O)n2N)CC(C)(C)OC4)cc1 | -1 | 3 | 6 | 0 | -1 | 0
COc1ccc(Cl)cc1S(=O)(=O)N1CCCC(C(=O)N2CCOCC2)C1 (stereo not given) | -4 | 12 | 11 | -4 | -13 | 1
COc1ccccc1C(c1c(N)n(C)c(=O)n(C)c1=O)C(C)[N+](=O)[O-] (stereo not given) | -7 | -15 | 0 | -8 | 28* | 2
Cc1cn([C@H]2C[C@H](O)[C@@H](/C=C/C(=O)NCCN3CCOCC3)O2)c(=O)[nH]c1=O | 14 | 2 | -1 | 3 | 14 | 0
COc1cc(OC)c(C2C(C#N)=C(N)Oc3cc(C)n(CCCN4CCOCC4)c(=O)c32)cc1OC (stereo not given) | 1 | -1 | -4 | -5 | 1 | 0
Cc1cc(SCC(=O)c2cccs2)n2nc(C)c(-c3ccc(Cl)cc3)c2n1 | -3 | 13 | 23* | 4 | 9 | 1
